Activity calls are given as the source filed them. No cut-off for these calls is given here.
What was measured:
[1] = tested on: Schizosaccharomyces pombe; assay: Antifungal activity against Schizosaccharomyces pombe DSM 70572 assessed as fungal growth inhibition at 66.7 to 0.52 microg/ml incubated overnight by serial dilution assay; type: functional, organism-based; conditions: dose 66.7-0.52 µg/ml
Outline: (§1)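 Broth microdilution MIC. Compounds diluted in methanol across 66.7–0.52 μg/mL; incubated overnight. MIC is the lowest concentration with no visible growth of the test strain. Positive controls were ciprofloxacin, kanamycin, gentamycin and oxytetracycline for bacteria and nystatin for fungi.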

Staphylococcus aureus = assay: Antibacterial activity against Staphylococcus aureus DSM 346 assessed as bacterial growth inhibition at 66.7 to 0.52 microg/ml incubated overnight by serial dilution assay; type: functional, organism-based; conditions: dose 66.7-0.52 µg/ml; outline: as §1
Rhodotorula glutinis = assay: Antifungal activity against Rhodotorula glutinis DSM 10134 assessed as fungal growth inhibition at 66.7 to 0.52 microg/ml incubated overnight by serial dilution assay; type: functional, organism-based; conditions: dose 66.7-0.52 µg/ml; outline: as §1
Wickerhamomyces anomalus = assay: Antifungal activity against Pichia anomala DSM 6766 assessed as fungal growth inhibition at 66.7 to 0.52 microg/ml incubated overnight by serial dilution assay; type: functional, organism-based; conditions: dose 66.7-0.52 µg/ml; outline: as §1
PC-12 = assay: Induction of neurite outgrowth in NGF-treated rat PC12 cells at 5 ug/mL measured after 48 hrs by phase contrast microscopy; type: functional, cell-based; conditions: dose 5.0 µg/ml
Outline: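 PC-12 cells grown in RPMI-1640 with 10% heat-inactivated horse serum, 5% FBS and 2 mM L-glutamine. Seeded at 1.5 × 10^4 cells/well on collagen IV and allowed to attach 6 h at 37 °C, 7.5% CO2. Medium then switched to differentiation medium (1% horse serum) with compound at 5 μg/mL plus NGF 5 ng/mL; DMSO control. Mean neurite length from phase-contrast live imaging at 48 h; five independent experiments, one-tailed t-test.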

[2] = tested on: Mycolicibacterium smegmatis; assay: Antibacterial activity against Mycobacterium smegmatis ATCC 700084 assessed as bacterial growth inhibition at 66.7 to 0.52 microg/ml incubated overnight by serial dilution assay; type: functional, organism-based; conditions: dose 66.7-0.52 µg/ml; outline: as §1
Acinetobacter baumannii = assay: Antibacterial activity against Acinetobacter baumannii DSM 30008 assessed as bacterial growth inhibition at 66.7 to 0.52 microg/ml incubated overnight by serial dilution assay; type: functional, organism-based; conditions: dose 66.7-0.52 µg/ml; outline: as §1
Bacillus subtilis = assay: Antibacterial activity against Bacillus subtilis DSM 10 assessed as bacterial growth inhibition at 66.7 to 0.52 microg/ml incubated overnight by serial dilution assay; type: functional, organism-based; conditions: dose 66.7-0.52 µg/ml; outline: as §1
L929 = assay: Cytotoxicity against mouse L929 cells incubated for 5 days by MTT assay; type: toxicity, cell-based; conditions: l929, 120 h, time 5 day
Outline: (§2)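 MTT viability test in 96-well plates on KB3.1 (human endocervical adenocarcinoma) and L929 (mouse fibroblast) lines, reported as IC50; epothilone B positive control.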

[3] = tested on: Chromobacterium violaceum; assay: Antibacterial activity against Chromobacterium violaceum DSM 30191 assessed as bacterial growth inhibition at 66.7 to 0.52 microg/ml incubated overnight by serial dilution assay; type: functional, organism-based; conditions: dose 66.7-0.52 µg/ml; outline: as §1
Candida albicans = assay: Antifungal activity against Candida albicans DSM 1665 assessed as fungal growth inhibition at 66.7 to 0.52 microg/ml incubated overnight by serial dilution assay; type: functional, organism-based; conditions: dose 66.7-0.52 µg/ml; outline: as §1
KB 3-1 = assay: Cytotoxicity against human KB-3-1 cells incubated for 5 days by MTT assay; type: toxicity, cell-based; conditions: kb 3-1, 120 h, time 5 day; outline: as §2
Pseudomonas aeruginosa = assay: Antibacterial activity against Pseudomonas aeruginosa PA14 assessed as bacterial growth inhibition at 66.7 to 0.52 microg/ml incubated overnight by serial dilution assay; type: functional, organism-based; conditions: dose 66.7-0.52 µg/ml; outline: as §1
Escherichia coli = assay: Antibacterial activity against Escherichia coli DSM 1116 assessed as bacterial growth inhibition at 66.7 to 0.52 microg/ml incubated overnight by serial dilution assay; type: functional, organism-based; conditions: dose 66.7-0.52 µg/ml; outline: as §1
Mucor hiemalis = assay: Antifungal activity against Mucor hiemalis DSM 2656 assessed as fungal growth inhibition at 66.7 to 0.52 microg/mlincubated overnight by serial dilution assay; type: functional, organism-based; conditions: dose 66.7-0.52 µg/ml; outline: as §1

C[C@]12CCC[C@@](C)(C(=O)O)[C@@H]1CC=C1CO[C@H](O)[C@@H]12
inhibition [1]: inactive | inhibition (Staphylococcus aureus): inactive | inhibition (Rhodotorula glutinis): inactive | inhibition (Wickerhamomyces anomalus): inactive | Activity (PC-12): Active | inhibition [2]: inactive | inhibition (Acinetobacter baumannii): inactive | inhibition (Bacillus subtilis): inactive | Activity (L929): Non-Toxic | inhibition [3]: inactive | inhibition (Candida albicans): inactive | Activity (KB 3-1): Non-Toxic | inhibition (Pseudomonas aeruginosa): inactive | inhibition (Escherichia coli): inactive | inhibition (Mucor hiemalis): inactive

COC(=O)[C@H]1C(C(=O)O)=CC[C@@H]2[C@]1(C)CCC[C@@]2(C)C(=O)O
inhibition [1]: inactive | inhibition (Staphylococcus aureus): inactive | inhibition (Rhodotorula glutinis): inactive | inhibition (Wickerhamomyces anomalus): inactive | inhibition [2]: inactive | inhibition (Acinetobacter baumannii): inactive | inhibition (Bacillus subtilis): inactive | Activity (L929): Non-Toxic | inhibition [3]: inactive | inhibition (Candida albicans): inactive | Activity (KB 3-1): Non-Toxic | inhibition (Pseudomonas aeruginosa): inactive | inhibition (Escherichia coli): inactive | inhibition (Mucor hiemalis): inactive

C[C@@]1(C(=O)O)CCC[C@]2(C)C3=C(COC3=O)C(=O)C[C@@H]12
inhibition [1]: inactive | inhibition (Staphylococcus aureus): inactive | inhibition (Rhodotorula glutinis): inactive | inhibition (Wickerhamomyces anomalus): inactive | inhibition [2]: inactive | inhibition (Acinetobacter baumannii): inactive | inhibition (Bacillus subtilis): inactive | Activity (L929): Non-Toxic | inhibition [3]: inactive | inhibition (Candida albicans): inactive | Activity (KB 3-1): Non-Toxic | inhibition (Pseudomonas aeruginosa): inactive | inhibition (Escherichia coli): inactive | inhibition (Mucor hiemalis): inactive

C[C@@]1(C(=O)O)CCC[C@]2(C)c3cocc3C(=O)C[C@@H]12
inhibition [1]: inactive | inhibition (Staphylococcus aureus): inactive | inhibition (Rhodotorula glutinis): inactive | inhibition (Wickerhamomyces anomalus): inactive | Activity (PC-12): Active | inhibition [2]: inactive | inhibition (Acinetobacter baumannii): inactive | inhibition (Bacillus subtilis): inactive | Activity (L929): Non-Toxic | inhibition [3]: inactive | inhibition (Candida albicans): inactive | Activity (KB 3-1): Non-Toxic | inhibition (Pseudomonas aeruginosa): inactive | inhibition (Escherichia coli): inactive | inhibition (Mucor hiemalis): inactive

C[C@@]12C=C(CO)[C@@H](O)C[C@H]1[C@](C)(C(=O)O)CCC2
inhibition [1]: inactive | inhibition (Staphylococcus aureus): inactive | inhibition (Rhodotorula glutinis): inactive | inhibition (Wickerhamomyces anomalus): inactive | Activity (PC-12): Active | inhibition [2]: inactive | inhibition (Acinetobacter baumannii): inactive | inhibition (Bacillus subtilis): inactive | Activity (L929): Non-Toxic | inhibition [3]: inactive | inhibition (Candida albicans): inactive | Activity (KB 3-1): Non-Toxic | inhibition (Pseudomonas aeruginosa): inactive | inhibition (Escherichia coli): inactive | inhibition (Mucor hiemalis): inactive

C[C@@]12C=C(CO)C(=O)C[C@H]1[C@](C)(C(=O)O)CC[C@@H]2O
inhibition [1]: inactive | inhibition (Staphylococcus aureus): inactive | inhibition (Rhodotorula glutinis): inactive | inhibition (Wickerhamomyces anomalus): inactive | Activity (PC-12): Active | inhibition [2]: inactive | inhibition (Acinetobacter baumannii): inactive | inhibition (Bacillus subtilis): inactive | Activity (L929): Non-Toxic | inhibition [3]: inactive | inhibition (Candida albicans): inactive | Activity (KB 3-1): Non-Toxic | inhibition (Pseudomonas aeruginosa): inactive | inhibition (Escherichia coli): inactive | inhibition (Mucor hiemalis): inactive

C[C@@]12C=C(C(=O)O)[C@@H](O)C[C@H]1[C@](C)(C(=O)O)CCC2
inhibition [1]: inactive | inhibition (Staphylococcus aureus): inactive | inhibition (Rhodotorula glutinis): inactive | inhibition (Wickerhamomyces anomalus): inactive | Activity (PC-12): Active | inhibition [2]: inactive | inhibition (Acinetobacter baumannii): inactive | inhibition (Bacillus subtilis): inactive | Activity (L929): Non-Toxic | inhibition [3]: inactive | inhibition (Candida albicans): inactive | Activity (KB 3-1): Non-Toxic | inhibition (Pseudomonas aeruginosa): inactive | inhibition (Escherichia coli): inactive | inhibition (Mucor hiemalis): inactive

C[C@]12CCC[C@@](C)(C(=O)O)[C@@H]1CC=C(CO)[C@H]2C=O
inhibition [1]: inactive | inhibition (Staphylococcus aureus): inactive | inhibition (Rhodotorula glutinis): inactive | inhibition (Wickerhamomyces anomalus): inactive | Activity (PC-12): Active | inhibition [2]: inactive | inhibition (Acinetobacter baumannii): inactive | inhibition (Bacillus subtilis): inactive | Activity (L929): Non-Toxic | inhibition [3]: inactive | inhibition (Candida albicans): inactive | Activity (KB 3-1): Non-Toxic | inhibition (Pseudomonas aeruginosa): inactive | inhibition (Escherichia coli): inactive | inhibition (Mucor hiemalis): inactive
